ChEMBL document CHEMBL3244342, “Haloacetamido analogues of 2-amino-2-deoxy-D-glucose and 2-amino-2-deoxy-D-galactose. Syntheses and effects on the Friend murine erythroleukemia” (J Med Chem, 1978)
Active and inactive are the calls of the source. The calls are words filed in the database; no cut-off is given here.

Assays:
[1] = Toxicity in ip dosed BDF1 mouse assessed as animal killed administered as single dose; conditions: in vivo
Leukemia cell [2] = assay: Antitumor activity against DBA/2J mouse Friend erythroleukemia cells allografted ip dosed DBA/2 mouse assessed as increase in host survival time administered on days 1, 2 and 3 after tumor transplantation; type: functional, organism-based
[3] = Antiproliferative activity against DBA/2J mouse Friend erythroleukemia cells after 3 days by cell counter; type: functional, cell-based; conditions: Leukemia cell, 72 h
Summary of the method: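 Log-phase suspension cultures in DMEM with 10% fetal calf serum, penicillin/streptomycin, 37 °C, 10% CO2, seeded at 10^5 cells/mL. Continuous exposure to a range of concentrations for 3 days. Water-insoluble agents given in ethanol (final ≤0.125%). Cells counted by Coulter counter. IC50 is the concentration giving 50% inhibition of multiplication versus vehicle-treated controls.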

Leukemia cell [4] = assay: Induction of cell differentiation in DBA/2J mouse Friend erythroleukemia cells assessed as proportion of hemoglobin containing cells at IC50 concentration for antiproliferative effect after 3 days by benzidine peroxide staining; type: functional, cell-based
Summary of the method: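 Exponentially growing cells seeded at 10^5 cells/mL in DMEM with 10% fetal calf serum at 37 °C and 10% CO2, incubated 3 days with the analogue. Ethanol vehicle final ≤0.125%. Hemoglobin-containing cells scored by benzidine peroxide stain. Controls received no drug or the inducer bis(acetyl)diaminopentane.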

[5] = Inhibition of cell growth of DBA/2J mouse Friend erythroleukemia cells at 4 uM after 3 days in presence of bis(acetyl)diaminopentane; type: functional; conditions: Leukemia cell, 72 h
Summary of the method: (§1)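 Exponentially growing cells seeded at 10^5 cells/mL, exposed for 3 days to 4.5 mM bis(acetyl)diaminopentane together with the analogue. Cell numbers counted by Coulter counter. Cytostasis expressed relative to untreated control cultures.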

[6] = Inhibition of bis(acetyl)diaminopentane-induced cell differentiation in DBA/2J mouse Friend erythroleukemia cells assessed as proportion of hemoglobin containing cells at 1 mM after 3 days by benzidine peroxide staining (reference value: 82.2 +/- 2.4%); type: functional; conditions: Leukemia cell, 72 h
[7] = Inhibition of cell growth of DBA/2J mouse Friend erythroleukemia cells at 1 mM after 3 days in presence of bis(acetyl)diaminopentane; type: functional; conditions: Leukemia cell, 72 h
Summary of the method: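 Log-phase Friend erythroleukemia cells (DBA/2J origin) were seeded at 10⁵ cells/mL in DMEM plus 10% fetal calf serum at 37 °C under 10% CO₂. Analogue at 1 mM was combined with the inducer bis(acetyl)diaminopentane at 4.5 mM. After 3 days, cell numbers were counted with a Coulter counter to give percent cytostasis.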

[8] = Inhibition of cell growth of DBA/2J mouse Friend erythroleukemia cells at 0.4 mM after 3 days in presence of bis(acetyl)diaminopentane; type: functional; conditions: Leukemia cell, 72 h; summary of the method: as §1
[9] = Bis(acetyl)diaminopentane-induced cell differentiation in DBA/2J mouse Friend erythroleukemia cells assessed as proportion of hemoglobin containing cells at 0.4 mM after 3 days by benzidine peroxide staining (reference value: 82.2 +/- 2.4%); conditions: Leukemia cell, 72 h

Row | Compound | LD50 [1] [µmol/kg] | Activity (Leukemia cell [2]) | IC50 [3] [µM] | Activity (Leukemia cell [4]) | inhibition at 4 µM [5] [%] | inhibition at 1000 µM [6] [%] | inhibition at 1000 µM [7] [%] | inhibition at 400 µM [8] [%] | benzidine-positive cells % at 400 µM [9] [%]
1 | O=C(CF)N[C@@H]1[C@@H](O)[C@@H](O)[C@@H](CO)O[C@H]1O | 740 | inactive |  |  |  |  |  |  | 
2 | O=C(O)CF [FLUOROACETATE] | 100 | inactive |  |  |  |  |  |  | 
3 | NC(=O)CCl |  | inactive | 200 |  |  |  |  |  | 
4 | CC(=O)N[C@H]1[C@H](OC(C)=O)O[C@H](COC(C)=O)[C@@H](OC(C)=O)[C@@H]1OC(C)=O |  | inactive | 400 |  |  |  |  |  | 
5 | CC(=O)OC[C@H]1O[C@@H](OC(C)=O)[C@H](NC(=O)CBr)[C@@H](OC(C)=O)[C@H]1OC(C)=O | 220 | inactive | 4 | inactive | 83 |  |  |  | 
6 | CC(=O)OC[C@H]1O[C@@H](OC(C)=O)[C@H](NC(=O)CF)[C@@H](OC(C)=O)[C@H]1OC(C)=O | 980 | inactive | 60 | inactive |  |  |  |  | 
7 | CC(=O)OC[C@H]1O[C@@H](OC(C)=O)[C@H](NC(=O)CCl)[C@@H](OC(C)=O)[C@H]1OC(C)=O | 670 | inactive | 15 | inactive |  |  |  |  | 
8 | O=C(CCl)N[C@@H]1[C@@H](O)[C@@H](O)[C@@H](CO)O[C@H]1O | 1500 | inactive |  |  |  |  |  |  | 
9 | CC(=O)OC[C@H]1O[C@@H](OC(C)=O)[C@H](NC(=O)CF)[C@@H](OC(C)=O)[C@@H]1OC(C)=O | 170 | inactive | 60 | inactive |  |  |  |  | 
10 | CC(=O)OC[C@H]1O[C@@H](OC(C)=O)[C@H](NC(=O)CBr)[C@@H](OC(C)=O)[C@@H]1OC(C)=O | 210 | inactive | 3 | inactive |  |  |  |  | 
11 | CC(=O)OC[C@H]1O[C@@H](OC(C)=O)[C@H](NC(=O)CCl)[C@@H](OC(C)=O)[C@@H]1OC(C)=O | 940 | inactive | 8 | inactive |  |  |  |  | 
12 | O=C(CBr)N[C@@H]1[C@@H](O)[C@@H](O)[C@@H](CO)O[C@H]1O | 1700 | inactive |  |  |  |  |  |  | 
13 | O=C(CF)N[C@@H]1[C@@H](O)[C@H](O)[C@@H](CO)O[C@H]1O | 180 | inactive | 1000 | inactive |  | 69.5 | 83 |  | 
14 | O=C(CCl)N[C@@H]1[C@@H](O)[C@H](O)[C@@H](CO)O[C@H]1O | 2000 | inactive | 400 | inactive |  |  |  | 83 | 24
15 | O=C(CBr)N[C@@H]1[C@@H](O)[C@H](O)[C@@H](CO)O[C@H]1O | > 2400 | inactive |  |  |  |  |  |  | 
